The source of these data is paper PMC5651194 (Cellular signalling, 2017).

The IC50 is the concentration that inhibits the measured activity by half.

Experiment [1] has as its target murine PDE4A1 (Mus musculus, UniProt O89084). Description: Yeast-based HTS. Format: cell-based. Conditions: duplicate plates, OD600 after 48 h. The essentials:
(§1)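 S. pombe gpa2Δ strains carrying the PKA-repressed fbp1-ura4+ reporter, with the PDE replacing endogenous Cgs2, grown in 5FOA medium. Compounds from 5 mg/mL stocks were pinned in. OD600 read after 48 h at 30°C. Run on duplicate plates; composite Z = replicate Z-score vector scaled by cosine correlation with the diagonal. Controls: 0.2% DMSO (negative), 5 mM cAMP (positive).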

Experiment [2] deals with rat PDE4A5 (Rattus norvegicus, UniProt P54748). Description: Yeast-based HTS. It is filed as cell-based. Conditions: duplicate plates, OD600 after 48 h. The essentials:
as §1

Experiment [3] deals with murine PDE4B3 (Mus musculus, UniProt Q8VBU5). Description: Yeast-based HTS. It is filed as cell-based. Conditions: duplicate plates, OD600 after 48 h. In a few lines:
as §1

The target of experiment [4] is human PDE7A1 (Homo sapiens, UniProt Q13946). Description: Yeast-based HTS. Conditions: duplicate plates, OD600 after 48 h. It is filed as cell-based. The essentials:
as §1

Experiment [5] addresses Human PDE4A10 (Homo sapiens, UniProt P27815). Description: In vitro PDE assay. Format: biochemical. In a few lines: (§2)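 Radiolabelled cAMP hydrolysis with cAMP substrate at 40nM. Reactions stopped in linear phase with 0.2 M ZnSO4, hydrolysis limited to ~50% conversion. 5′-AMP precipitated with 0.25 N Ba(OH)2 and pelleted by centrifugation for 15 min. Supernatant radioactivity counted by scintillation.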

In experiment [6] the target is Human PDE4B2 (Homo sapiens, UniProt Q07343). Description: In vitro PDE assay. Format: biochemical.
Experiment [7] has as its target Human PDE4D2 (Homo sapiens, UniProt Q08499). Description: In vitro PDE assay. Format: biochemical. In a few lines: as §2
The target in experiment [8] is human PDE7A (Homo sapiens, UniProt Q13946). Description: In vitro PDE assay. Format: biochemical. The essentials: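 Human PDE7 enzymes (PDE7A recombinant) assayed with 10nM cAMP substrate. Stopped during linear phase with 0.2 M ZnSO4, conversion kept near 50%. Product 5′-AMP removed by 0.25 N Ba(OH)2 precipitation and 15 min centrifugation. Remaining supernatant radioactivity read in scintillation fluid.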

For experiment [9], the target named is PDE7B (Homo sapiens, UniProt Q9NP56). Description: In vitro PDE assay. It is filed as biochemical.
Experiment [10] deals with rat PDE2A (Rattus norvegicus, UniProt Q01062). Description: In vitro PDE assay. It is filed as biochemical. In a few lines:
(§3)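 Recombinant PDE (human PDE1C, PDE3B, PDE5A1, PDE8A, PDE9A2, PDE10A1, PDE11A4; rat PDE2A) incubated with radiolabelled cyclic nucleotide substrate. Stopped in linear phase with 0.2 M ZnSO4, hydrolysis ≤~50%. 5′-nucleotide precipitated with 0.25 N Ba(OH)2 and spun down for 15 min. Supernatant radioactivity measured by scintillation counting.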

The target of experiment [11] is human PDE11A4 (Homo sapiens, UniProt Q9HCR9). Description: In vitro PDE assay. It is filed as biochemical. In a few lines: as §3
Experiment [12] addresses human PDE1C (Homo sapiens, UniProt Q14123). Description: In vitro PDE assay. It is filed as biochemical. The essentials:
as §3

Experiment [13] concerns the target human PDE3B (Homo sapiens, UniProt Q13370). Description: In vitro PDE assay. Format: biochemical. In a few lines: as §3
The target of experiment [14] is human PDE5A1 (Homo sapiens, UniProt O76074). Description: In vitro PDE assay. It is filed as biochemical. In a few lines:
as §3

The target in experiment [15] is human PDE8A (Homo sapiens, UniProt O60658). Description: In vitro PDE assay. It is filed as biochemical. The essentials: as §3
The target in experiment [16] is human PDE9A2 (Homo sapiens, UniProt O76083). Description: In vitro PDE assay. It is filed as biochemical. The essentials:
as §3

Experiment [17] concerns the target human PDE10A1 (Homo sapiens, UniProt Q9Y233). Description: In vitro PDE assay. It is filed as biochemical. In a few lines:
as §3

Experiment [18] deals with mutant PDE4B2^T407A catalytic domain (Homo sapiens, UniProt Q07343, T579A). Description: In vitro enzyme assay, catalytic domain purified from E. coli. It is filed as biochemical.
Experiment [19] concerns PDE4 and PDE7 relative to PDE2A and PDE11A. Description: Selectivity from in vitro PDE assays. Format: biochemical.
Experiment [20] concerns CLL cells. Description: CLL apoptosis assay. Conditions: 20μM, 48 h, median and standard deviation of three assays. It is filed as cell-based, human. In a few lines: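 PBMC from heparinized blood of CLL patients, isolated on Histopaque 1077 and washed. Plated at 1 million cells/well in RPMI 1640 with 10% FBS, 20 mM L-glutamine and penicillin/streptomycin. Exposed to 20μM test compound or vehicle for 48 h at 37°C, 5% CO2. Harvested, stained 10 min at 37°C with Hoechst 33342 (0.25 μg/mL final), then analysed by flow cytometry.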

Experiment [21] deals with TNFα production by LPS-stimulated macrophage (U937 cells). Description: TNFα assay. Format: cell-based. Conditions: 20μM.
The subject of experiment [22] is IL-2 production by PMA-PHA stimulated Jurkat T cells. Description: IL-2 assay. It is filed as cell-based. Conditions: 20μM.
The test system of experiment [23] is S. pombe strain that expresses Git2 adenylyl cyclase and human PDE4B2. Description: Stationary phase viability of yeast. It is filed as cell-based. Conditions: 10μM BC54, three days in stationary phase. The essentials:
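S. pombe CHP1346 (git2+ cgs2-2) transformants expressing PDE4B2 or no PDE, plus CHP1207 (git2Δ cgs2-2) with PDE4B2. Grown to stationary phase for three days in EMM-leucine ± 10μM test compound. Diluted 100-fold in YES, then four 10-fold serial dilutions. Spotted onto YES, grown at 30°C and photographed.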

The subject of experiment [24] is yeast strains that express human PDE4A1, PDE4B2, PDE4D3, PDE7A1 or PDE7B1. Description: 5FOA growth assay, dose response. Format: cell-based. Conditions: dose response 0.05 μM to 50 μM.
Experiment [25] concerns PDE8A. Conditions: not a hit; cited from earlier work.
The subject of experiment [26] is PDE11A. Conditions: very weak hit; cited from earlier work.
Experiment [27] concerns PDE7B. Conditions: cited from earlier work.
The test system of experiment [28] is PDE7A. Conditions: cited from earlier work.

Sequence of human PDE8A (O60658 whole entry): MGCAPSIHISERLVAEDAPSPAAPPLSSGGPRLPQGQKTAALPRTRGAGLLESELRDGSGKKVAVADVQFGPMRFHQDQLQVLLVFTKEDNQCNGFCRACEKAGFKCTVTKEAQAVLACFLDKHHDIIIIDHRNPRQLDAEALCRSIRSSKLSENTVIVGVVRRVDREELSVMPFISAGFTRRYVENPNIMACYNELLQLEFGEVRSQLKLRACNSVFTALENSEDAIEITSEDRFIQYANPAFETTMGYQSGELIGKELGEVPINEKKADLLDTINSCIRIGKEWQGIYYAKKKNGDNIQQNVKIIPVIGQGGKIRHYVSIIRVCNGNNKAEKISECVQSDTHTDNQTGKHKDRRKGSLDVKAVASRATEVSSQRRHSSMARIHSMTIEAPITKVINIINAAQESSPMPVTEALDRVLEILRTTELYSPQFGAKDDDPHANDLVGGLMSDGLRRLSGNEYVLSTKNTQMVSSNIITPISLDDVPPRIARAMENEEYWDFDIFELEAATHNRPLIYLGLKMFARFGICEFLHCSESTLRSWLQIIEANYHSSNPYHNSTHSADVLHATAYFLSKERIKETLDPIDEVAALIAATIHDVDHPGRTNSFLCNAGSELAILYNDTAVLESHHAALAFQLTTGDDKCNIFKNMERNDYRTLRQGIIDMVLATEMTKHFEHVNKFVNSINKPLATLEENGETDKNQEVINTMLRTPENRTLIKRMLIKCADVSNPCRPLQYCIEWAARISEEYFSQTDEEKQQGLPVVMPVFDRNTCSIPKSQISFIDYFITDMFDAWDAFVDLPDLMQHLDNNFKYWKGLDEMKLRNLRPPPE
Sequence of mutant PDE4B2^T407A catalytic domain (Q07343 324-659 T579A): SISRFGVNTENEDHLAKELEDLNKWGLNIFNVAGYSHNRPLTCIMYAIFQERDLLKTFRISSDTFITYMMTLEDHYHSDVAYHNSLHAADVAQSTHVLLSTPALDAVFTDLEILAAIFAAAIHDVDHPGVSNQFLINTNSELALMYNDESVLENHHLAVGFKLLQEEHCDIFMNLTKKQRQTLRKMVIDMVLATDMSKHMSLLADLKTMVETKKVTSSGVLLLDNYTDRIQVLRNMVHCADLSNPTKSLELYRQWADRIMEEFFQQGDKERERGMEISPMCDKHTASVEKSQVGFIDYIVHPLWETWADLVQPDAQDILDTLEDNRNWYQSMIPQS
Sequence of Human PDE4B2 (Q07343 324-659): as the sequence (Q07343 324-659 T579A) above, with A256T counted along it
Sequence of rat PDE4A5 (P54748 whole entry): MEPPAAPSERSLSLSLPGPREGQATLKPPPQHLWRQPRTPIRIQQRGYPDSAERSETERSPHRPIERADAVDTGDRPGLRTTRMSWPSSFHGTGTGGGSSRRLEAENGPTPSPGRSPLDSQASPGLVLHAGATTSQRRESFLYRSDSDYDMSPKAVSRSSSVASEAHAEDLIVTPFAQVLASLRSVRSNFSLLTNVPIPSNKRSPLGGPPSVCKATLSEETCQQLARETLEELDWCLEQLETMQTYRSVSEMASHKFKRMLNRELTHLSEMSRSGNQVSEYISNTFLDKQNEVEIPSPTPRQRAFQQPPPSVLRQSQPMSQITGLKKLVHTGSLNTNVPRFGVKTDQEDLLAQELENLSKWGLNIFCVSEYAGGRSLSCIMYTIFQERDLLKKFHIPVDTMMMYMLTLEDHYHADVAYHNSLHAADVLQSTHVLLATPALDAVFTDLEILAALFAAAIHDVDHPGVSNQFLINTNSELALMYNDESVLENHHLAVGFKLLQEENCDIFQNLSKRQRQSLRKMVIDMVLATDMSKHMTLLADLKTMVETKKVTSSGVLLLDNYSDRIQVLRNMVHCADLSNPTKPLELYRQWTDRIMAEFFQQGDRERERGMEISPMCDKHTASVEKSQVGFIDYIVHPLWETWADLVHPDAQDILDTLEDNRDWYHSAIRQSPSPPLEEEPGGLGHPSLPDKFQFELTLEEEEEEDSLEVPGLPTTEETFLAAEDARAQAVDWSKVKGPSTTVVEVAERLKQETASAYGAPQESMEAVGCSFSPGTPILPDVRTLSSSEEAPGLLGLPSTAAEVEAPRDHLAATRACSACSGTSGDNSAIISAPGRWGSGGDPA
Sequence of PDE7B (Homo sapiens, UniProt Q9NP56) (Q9NP56 whole entry): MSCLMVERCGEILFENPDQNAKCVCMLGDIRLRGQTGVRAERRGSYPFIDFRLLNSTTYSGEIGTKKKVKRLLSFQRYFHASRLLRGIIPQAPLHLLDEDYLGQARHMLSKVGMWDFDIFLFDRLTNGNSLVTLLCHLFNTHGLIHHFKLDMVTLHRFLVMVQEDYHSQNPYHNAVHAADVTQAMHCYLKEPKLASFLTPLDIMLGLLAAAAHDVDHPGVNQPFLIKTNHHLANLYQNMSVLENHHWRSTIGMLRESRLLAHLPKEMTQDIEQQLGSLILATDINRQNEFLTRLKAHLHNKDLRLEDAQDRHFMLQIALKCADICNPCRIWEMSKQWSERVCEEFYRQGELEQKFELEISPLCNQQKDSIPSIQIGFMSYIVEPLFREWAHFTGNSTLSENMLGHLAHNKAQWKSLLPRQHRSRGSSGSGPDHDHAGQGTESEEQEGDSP
Sequence of rat PDE2A (Q01062 whole entry): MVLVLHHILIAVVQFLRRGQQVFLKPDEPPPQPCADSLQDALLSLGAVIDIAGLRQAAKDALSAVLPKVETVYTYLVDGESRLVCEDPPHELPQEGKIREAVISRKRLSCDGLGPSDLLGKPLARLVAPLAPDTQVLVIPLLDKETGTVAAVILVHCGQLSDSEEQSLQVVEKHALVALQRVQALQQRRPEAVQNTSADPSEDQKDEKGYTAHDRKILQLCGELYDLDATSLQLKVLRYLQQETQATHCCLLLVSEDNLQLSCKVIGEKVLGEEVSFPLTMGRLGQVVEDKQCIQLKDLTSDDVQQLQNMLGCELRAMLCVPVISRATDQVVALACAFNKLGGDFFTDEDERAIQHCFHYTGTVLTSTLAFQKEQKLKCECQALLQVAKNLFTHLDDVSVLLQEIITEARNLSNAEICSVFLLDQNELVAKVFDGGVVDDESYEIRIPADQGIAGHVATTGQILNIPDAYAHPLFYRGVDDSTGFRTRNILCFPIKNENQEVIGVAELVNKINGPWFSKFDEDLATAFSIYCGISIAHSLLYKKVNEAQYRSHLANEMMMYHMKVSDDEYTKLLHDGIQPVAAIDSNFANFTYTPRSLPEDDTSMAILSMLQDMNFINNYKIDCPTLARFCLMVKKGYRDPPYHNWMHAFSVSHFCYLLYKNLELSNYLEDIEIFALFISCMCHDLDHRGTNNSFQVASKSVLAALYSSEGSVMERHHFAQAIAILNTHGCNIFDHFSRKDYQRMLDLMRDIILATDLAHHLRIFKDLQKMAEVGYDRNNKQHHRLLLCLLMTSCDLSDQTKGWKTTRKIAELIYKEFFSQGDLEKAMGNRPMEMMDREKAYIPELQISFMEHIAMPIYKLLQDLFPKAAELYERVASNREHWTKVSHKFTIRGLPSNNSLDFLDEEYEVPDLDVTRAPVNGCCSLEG
Sequence of human PDE3B (Q13370 whole entry): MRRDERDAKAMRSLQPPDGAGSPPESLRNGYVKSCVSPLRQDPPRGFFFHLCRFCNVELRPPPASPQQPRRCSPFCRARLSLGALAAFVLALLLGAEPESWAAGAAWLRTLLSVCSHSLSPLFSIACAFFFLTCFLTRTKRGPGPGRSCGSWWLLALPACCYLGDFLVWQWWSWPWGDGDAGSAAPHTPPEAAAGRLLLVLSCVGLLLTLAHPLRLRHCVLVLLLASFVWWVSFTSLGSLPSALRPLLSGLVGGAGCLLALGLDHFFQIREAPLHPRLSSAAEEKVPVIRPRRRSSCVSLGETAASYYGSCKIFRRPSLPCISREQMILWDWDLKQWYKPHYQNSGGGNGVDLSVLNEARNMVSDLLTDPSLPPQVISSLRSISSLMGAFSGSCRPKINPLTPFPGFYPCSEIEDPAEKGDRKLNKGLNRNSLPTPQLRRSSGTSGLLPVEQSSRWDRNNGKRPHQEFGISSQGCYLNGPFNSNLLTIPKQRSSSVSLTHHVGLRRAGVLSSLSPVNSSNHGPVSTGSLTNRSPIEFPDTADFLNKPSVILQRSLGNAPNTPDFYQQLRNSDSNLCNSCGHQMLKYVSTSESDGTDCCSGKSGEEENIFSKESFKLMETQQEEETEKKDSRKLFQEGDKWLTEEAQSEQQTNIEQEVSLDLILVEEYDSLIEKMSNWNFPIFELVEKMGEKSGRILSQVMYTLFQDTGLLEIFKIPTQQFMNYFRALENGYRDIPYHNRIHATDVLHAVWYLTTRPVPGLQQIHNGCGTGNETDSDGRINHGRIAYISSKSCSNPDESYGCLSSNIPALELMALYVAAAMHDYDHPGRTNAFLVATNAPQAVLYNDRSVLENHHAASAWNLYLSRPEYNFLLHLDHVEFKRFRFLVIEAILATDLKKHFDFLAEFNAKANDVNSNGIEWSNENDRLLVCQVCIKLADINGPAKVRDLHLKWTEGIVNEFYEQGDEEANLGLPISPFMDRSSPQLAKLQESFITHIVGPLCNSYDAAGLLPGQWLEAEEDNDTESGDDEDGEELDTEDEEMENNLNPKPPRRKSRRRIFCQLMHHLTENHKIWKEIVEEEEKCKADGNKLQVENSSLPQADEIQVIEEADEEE
Sequence of Human PDE4D2 (Q08499 388-713): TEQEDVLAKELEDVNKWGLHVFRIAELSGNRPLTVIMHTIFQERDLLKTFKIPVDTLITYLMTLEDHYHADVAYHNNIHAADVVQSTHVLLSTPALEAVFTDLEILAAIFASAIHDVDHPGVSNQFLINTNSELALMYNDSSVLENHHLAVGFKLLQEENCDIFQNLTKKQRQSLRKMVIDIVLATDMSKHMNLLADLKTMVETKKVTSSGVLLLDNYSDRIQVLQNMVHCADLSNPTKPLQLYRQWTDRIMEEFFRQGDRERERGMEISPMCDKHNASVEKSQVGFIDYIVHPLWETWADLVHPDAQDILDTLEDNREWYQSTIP

Turning to `CCOC(=O)c1cc2c(=O)n3ccccc3nc2n(C2CCCCC2)/c1=N\C(C)=O` [BC54, ethyl (2Z)-2-(acetylimino)-1-cyclohexyl-5-oxo-1,5-dihydro-2H-dipyrido[1,2-a:2′,3′-d] pyrimidine-3-carboxylate], the “Composite Z score” value in experiment [1] is greater than 40; in [2] it was greater than 40; in experiment [3] it was greater than 40; in [4], greater than 40; in experiment [25], −2.35; in experiment [26] it was 7.74. Besides, the IC50 is 50 to 110 nM in experiment [5]; 50 to 110 nM in experiment [6]; 50 to 110 nM in [7]; 140 nM in [8]; 140 nM in experiment [9]; roughly 3000 nM in [10]. In addition, the half-inhibitory concentration (IC50) is roughly 3000 nM in experiment [11]; greater than 10000 nM in experiment [12]; greater than 10000 nM in experiment [13]; greater than 10000 nM in experiment [14]; greater than 10000 nM in [15]; greater than 10000 nM in [16]. Besides, the IC50 in experiment [17] is greater than 10000 nM; in experiment [18], 124 ± 8.8 nM. Moreover, the “selectivity for PDE4 and PDE7 relative to PDE2A and PDE11A” value in [19] is on record as “greater than 20 fold”. Besides, the CLL apoptosis in [20] (Patient 1) came out at 87.3±0.76; in [20] (Patient 2) it was 58.8±3.12; in [20] (Patient 3), 39.8±1.79. Also, in [21], the TNFα production result is recorded as “significantly reduces”. Further, in experiment [22], the IL-2 production entry was “significantly reduces”. Besides, the “reduction of stationary phase viability” value in experiment [23] was “approximately ten-fold”. In addition, in experiment [24], the “potency in 5FOA growth assay” value was “significant potency at sub-micromolar concentrations”.

In the case of `COc1ccc(C2CNC(=O)C2)cc1OC1CCCC1` (stereo not drawn) [rolipram], the figures for the CLL apoptosis in experiment [20] (Patient 1), in experiment [20] (Patient 2) and in [20] (Patient 3) were 76.7±0.76, 35.6±0.7 and 20.3±2.18, respectively.

For `Cc1ccc([N+](=O)[O-])cc1S(=O)(=O)N(C)C` [BRL50481, 3-(N,N-dimethylsulfonamido)-4-methyl-nitrobenzene], the CLL apoptosis in experiment [20] (Patient 1) is listed as 52.5±0.78; in experiment [20] (Patient 2) it was 26.3±1.02; in [20] (Patient 3), 5.1±0.72. Further, the IC50 was 12100 nM in experiment [27] and 150 nM in experiment [28].
